Calls of active or inactive are those of the source. No cut-off for these calls is given here.
Legend:
Rattus norvegicus [1] = assay: Hypoglycemic activity in rat assessed as decrease in plasma glucose at 5 mg/kg, iv; assay type: functional, organism-based; set-up: dose 5 mg/kg
[2] = target: Alpha-glucosidase MAL62 (Saccharomyces cerevisiae) (UniProt P07265); assay: (§1) Inhibition of yeast alpha-glucosidase assessed as inhibition of p-nitrophenyl-alpha-D-glucopyranoside substrate hydrolysis after 35 mins by spectroscopy
Chain of Alpha-glucosidase MAL62 (Saccharomyces cerevisiae) (P07265 whole entry): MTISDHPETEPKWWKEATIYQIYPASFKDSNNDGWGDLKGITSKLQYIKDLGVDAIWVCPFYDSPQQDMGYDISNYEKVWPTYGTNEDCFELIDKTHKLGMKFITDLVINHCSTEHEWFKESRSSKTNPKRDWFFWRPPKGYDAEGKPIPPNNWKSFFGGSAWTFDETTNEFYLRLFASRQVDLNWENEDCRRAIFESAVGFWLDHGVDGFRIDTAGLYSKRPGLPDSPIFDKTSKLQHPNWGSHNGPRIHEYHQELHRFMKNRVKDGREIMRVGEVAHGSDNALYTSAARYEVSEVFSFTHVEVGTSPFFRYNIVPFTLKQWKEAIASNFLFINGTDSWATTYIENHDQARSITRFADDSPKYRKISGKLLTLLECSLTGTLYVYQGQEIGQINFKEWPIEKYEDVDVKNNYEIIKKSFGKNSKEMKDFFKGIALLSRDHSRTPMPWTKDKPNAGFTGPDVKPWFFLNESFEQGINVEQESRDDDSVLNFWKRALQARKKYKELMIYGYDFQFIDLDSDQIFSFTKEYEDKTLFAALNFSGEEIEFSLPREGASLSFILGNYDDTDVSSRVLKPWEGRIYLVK

Rattus norvegicus [3] = assay: Hypoglycemic activity in rat assessed as increase in insulin concentration at 5 mg/kg, iv; assay type: functional, organism-based; set-up: dose 5 mg/kg
Mus musculus [4] = assay: Antihyperglycemic activity in po dosed diabetic KK-Ay mouse model; assay type: functional, organism-based
L6 = assay: Hypoglycemic activity in rat L6 myotubes assessed as increase in 2-deoxyglucose transport at 25 uM relative to control; assay type: functional
Mus musculus [5] = assay: Antihyperglycemic activity in ICR mouse assessed as change in blood glucose level at 20 mg/kg after 0.5 hr by oral glucose tolerance test (RVb= 59 %); assay type: functional
Mus musculus [6] = assay: Antihyperglycemic activity in ICR mouse assessed as change in blood glucose level at 10 mg/kg after 2 hrs by oral glucose tolerance test (RVb= -12 %); assay type: functional
Mus musculus [7] = assay: Antihyperglycemic activity in ICR mouse assessed as change in blood glucose level at 20 mg/kg after 1.5 hrs by oral glucose tolerance test (RVb= 2.5 %); assay type: functional
Mus musculus [8] = assay: Antidiabetic activity in streptozotocin-induced diabetic ICR mouse assessed as change in blood glucose level at 31.2 mg/kg after 0.5 hr by oral glucose tolerance test (RVb= 51.9 %); assay type: functional
Alpha-glucosidase MAL62 = Alpha-glucosidase MAL62 (Saccharomyces cerevisiae, UniProt P07265); assay: as §1
Chain of Alpha-glucosidase MAL62 (P07265 whole entry): as above

Mus musculus [9] = assay: Antidiabetic activity in streptozotocin-induced diabetic ICR mouse assessed as change in blood glucose level at 10 mg/kg after 2 hrs by oral sucrose tolerance test (RVb= -4.3 %); assay type: functional
Method in brief: (§2)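 NAD (40 mg/kg ip) then STZ (100 mg/kg ip, 15 min later) diabetic male ICR mice, glucose >140 mg/dL after 7 days. Animals fasted 12 h, dosed orally in 0.05% Tween 80/saline, and given oral sucrose 2 g/kg 30 min later.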

Mus musculus [10] = assay: Antidiabetic activity in streptozotocin-induced diabetic ICR mouse assessed as change in blood glucose level at 10 mg/kg after 1 hr by oral sucrose tolerance test (RVb= 11.4 %); assay type: functional; method in brief: as §2
Mus musculus [11] = assay: Antidiabetic activity in streptozotocin-induced diabetic ICR mouse assessed as change in blood glucose level at 56.2 mg/kg after 0.5 hr by oral sucrose tolerance test (RVb= 56 %); assay type: functional; method in brief: as §2
Mus musculus [12] = assay: Antidiabetic activity in streptozotocin-induced diabetic ICR mouse assessed as change in blood glucose level at 31.2 mg/kg after 1 hr by oral glucose tolerance test (RVb= 10.3 %); assay type: functional
Mus musculus [13] = assay: Antidiabetic activity in streptozotocin-induced diabetic ICR mouse assessed as change in blood glucose level at 31.2 mg/kg after 2 hrs by oral glucose tolerance test (RVb= -12.9 %); assay type: functional
Mus musculus [14] = species: Mus musculus; assay: Inhibition of alpha-glucosidase in streptozotocin-induced diabetic ICR mouse intestine assessed as lowering of blood glucose levels; assay type: functional, organism-based; method in brief: as §2
Mus musculus [15] = assay: Antidiabetic activity in streptozotocin-induced diabetic ICR mouse assessed as change in blood glucose level at 56.2 mg/kg after 1.5 hrs by oral glucose tolerance test (RVb= 0.005 %); assay type: functional
Mus musculus [16] = assay: Antidiabetic activity in streptozotocin-induced diabetic ICR mouse assessed as change in blood glucose level at 10 mg/kg after 0.5 hr by oral glucose tolerance test (RVb= 51.9 %); assay type: functional
Mus musculus [17] = assay: Antidiabetic activity in streptozotocin-induced diabetic ICR mouse assessed as change in blood glucose level at 56.2 mg/kg after 2 hrs by oral glucose tolerance test (RVb= -12.9 %); assay type: functional
Mus musculus [18] = assay: Antidiabetic activity in streptozotocin-induced diabetic ICR mouse assessed as change in blood glucose level at 10 mg/kg after 2 hrs by oral glucose tolerance test (RVb= -12.9 %); assay type: functional
Mus musculus [19] = assay: Antidiabetic activity in streptozotocin-induced diabetic ICR mouse assessed as change in blood glucose level at 56.2 mg/kg after 2 hrs by oral sucrose tolerance test (RVb= -4.3 %); assay type: functional; method in brief: as §2
Mus musculus [20] = assay: Antidiabetic activity in streptozotocin-induced diabetic ICR mouse assessed as change in blood glucose level at 31.2 mg/kg after 1.5 hrs by oral glucose tolerance test (RVb= 0.005 %); assay type: functional
Mus musculus [21] = assay: Antihyperglycemic activity in ICR mouse assessed as change in blood glucose level at 10 mg/kg after 1.5 hrs by oral glucose tolerance test (RVb= 2.5 %); assay type: functional
Mus musculus [22] = assay: Antidiabetic activity in streptozotocin-induced diabetic ICR mouse assessed as change in blood glucose level at 10 mg/kg after 0.5 hr by oral sucrose tolerance test (RVb= 56 %); assay type: functional; method in brief: as §2
Mus musculus [23] = assay: Antihyperglycemic activity in ICR mouse assessed as change in blood glucose level at 10 mg/kg after 1 hr by oral glucose tolerance test (RVb= 1.5 %); assay type: functional
Mus musculus [24] = assay: Antihyperglycemic activity in ICR mouse assessed as change in blood glucose level at 20 mg/kg after 1 hr by oral glucose tolerance test (RVb= 1.5 %); assay type: functional
Mus musculus [25] = assay: Antidiabetic activity in streptozotocin-induced diabetic ICR mouse assessed as change in blood glucose level at 56.2 mg/kg after 1.5 hrs by oral sucrose tolerance test (RVb= 6.1 %); assay type: functional; method in brief: as §2
Mus musculus [26] = assay: Antidiabetic activity in streptozotocin-induced diabetic ICR mouse assessed as change in blood glucose level at 10 mg/kg after 1.5 hrs by oral glucose tolerance test (RVb= 0.005 %); assay type: functional
Mus musculus [27] = assay: Antidiabetic activity in streptozotocin-induced diabetic ICR mouse assessed as change in blood glucose level at 10 mg/kg after 1.5 hrs by oral sucrose tolerance test (RVb= 6.1 %); assay type: functional; method in brief: as §2
Mus musculus [28] = assay: Antidiabetic activity in streptozotocin-induced diabetic ICR mouse assessed as change in blood glucose level at 56.2 mg/kg after 1 hr by oral glucose tolerance test (RVb= 10.3 %); assay type: functional
Mus musculus [29] = assay: Antihyperglycemic activity in ICR mouse assessed as change in blood glucose level at 20 mg/kg after 2 hrs by oral glucose tolerance test (RVb= -12 %); assay type: functional
Mus musculus [30] = assay: Antidiabetic activity in streptozotocin-induced diabetic ICR mouse assessed as change in blood glucose level at 10 mg/kg after 1 hr by oral glucose tolerance test (RVb= 10.3 %); assay type: functional
Mus musculus [31] = assay: Antidiabetic activity in streptozotocin-induced diabetic ICR mouse assessed as change in blood glucose level at 56.2 mg/kg after 0.5 hr by oral glucose tolerance test (RVb= 51.9 %); assay type: functional
Mus musculus [32] = assay: Antihyperglycemic activity in ICR mouse assessed as change in blood glucose level at 10 mg/kg after 0.5 hr by oral glucose tolerance test (RVb= 59 %); assay type: functional
Mus musculus [33] = assay: Antidiabetic activity in streptozotocin-induced diabetic ICR mouse assessed as change in blood glucose level at 56.2 mg/kg after 1 hr by oral sucrose tolerance test (RVb= 11.4 %); assay type: functional; method in brief: as §2
Mus musculus [34] = assay: Antidiabetic activity in streptozotocin-induced diabetic ICR mouse assessed as change in blood glucose level at 5 mg/kg after 1.5 hrs by oral sucrose tolerance test (RVb= 6.1 %); assay type: functional; method in brief: as §2
Mus musculus [35] = species: Mus musculus; assay: Antidiabetic activity in streptozotocin-induced diabetic ICR mouse assessed as lowering of blood glucose level by oral sucrose tolerance test; assay type: functional, organism-based; method in brief: as §2
Mus musculus [36] = assay: Antidiabetic activity in streptozotocin-induced diabetic ICR mouse assessed as change in blood glucose level at 5 mg/kg after 1 hr by oral sucrose tolerance test (RVb= 11.4 %); assay type: functional; method in brief: as §2
Mus musculus [37] = assay: Antidiabetic activity in streptozotocin-induced diabetic ICR mouse assessed as change in blood glucose level at 5 mg/kg after 0.5 hr by oral sucrose tolerance test (RVb= 56 %); assay type: functional; method in brief: as §2
Mus musculus [38] = assay: Antidiabetic activity in streptozotocin-induced diabetic ICR mouse assessed as change in blood glucose level at 5 mg/kg after 2 hrs by oral sucrose tolerance test (RVb= -4.3 %); assay type: functional; method in brief: as §2
Mus musculus [39] = assay: Antihyperglycemic activity in ICR mouse assessed as change in blood glucose level at 56.2 mg/kg at 1.5 hrs by oral glucose tolerance test (RVb= 2.5 %); assay type: functional
Mus musculus [40] = assay: Antihyperglycemic activity in ICR mouse assessed as change in blood glucose level at 56.2 mg/kg at 0.5 hr by oral glucose tolerance test (RVb= 59 %); assay type: functional
Mus musculus [41] = assay: Antihyperglycemic activity in ICR mouse assessed as change in blood glucose level at 56.2 mg/kg at 2 hrs by oral glucose tolerance test (RVb= -12 %); assay type: functional
Mus musculus [42] = assay: Antihyperglycemic activity in ICR mouse assessed as change in blood glucose level at 31.2 mg/kg at 2 hrs by oral glucose tolerance test (RVb= -12 %); assay type: functional
Mus musculus [43] = assay: Antihyperglycemic activity in ICR mouse assessed as change in blood glucose level at 56.2 mg/kg at 1 hr by oral glucose tolerance test (RVb= 1.5 %); assay type: functional
Mus musculus [44] = assay: Antihyperglycemic activity in ICR mouse assessed as change in blood glucose level at 31.2 mg/kg at 1 hr by oral glucose tolerance test (RVb= 1.5 %); assay type: functional
Mus musculus [45] = assay: Antihyperglycemic activity in ICR mouse assessed as change in blood glucose level at 31.2 mg/kg after 0.5 hr by oral glucose tolerance test (RVb= 59 %); assay type: functional
Mus musculus [46] = assay: Antihyperglycemic activity in ICR mouse assessed as change in blood glucose level at 31.2 mg/kg at 1.5 hrs by oral glucose tolerance test (RVb= 2.5 %); assay type: functional

COc1cc(/C=C/C(=O)O)ccc1O [FERULATE]
Activity (Rattus norvegicus [1]): Active | Activity [2]: inactive | Activity (Rattus norvegicus [3]): Active | Activity (Mus musculus [4]): Active | fold change (FC) (L6): 2.98

CCCC=C1OC(=O)c2ccccc21 [(E)-BUTYLIDENEPHTHALIDE]
Activity (Mus musculus [5]): 20% | Activity (Mus musculus [6]): -42% | Activity (Mus musculus [7]): -18% | Activity (Mus musculus [8]): 27% | Activity [2]: Dose-dependent effect | IC50 (Alpha-glucosidase MAL62): 2.35 mM | Ki (Alpha-glucosidase MAL62): 4.86 mM | Activity (Mus musculus [9]): 6.7% | Activity (Mus musculus [10]): 19% | Activity (Mus musculus [11]): 23% | Activity (Mus musculus [12]): 3.3% | Activity (Mus musculus [13]): -9.1% | inhibition (Mus musculus [14]): Active | Activity (Mus musculus [15]): -12% | Activity (Mus musculus [16]): 35% | Activity (Mus musculus [17]): -21.7% | Activity (Mus musculus [18]): -7.4% | Activity (Mus musculus [19]): 6.4% | Activity (Mus musculus [20]): -0.3% | Activity (Mus musculus [21]): -41% | Activity (Mus musculus [22]): 41% | Activity (Mus musculus [23]): -24% | Activity (Mus musculus [24]): -6.9% | Activity (Mus musculus [25]): 2.5% | Activity (Mus musculus [26]): 1.5% | Activity (Mus musculus [27]): 16% | Activity (Mus musculus [28]): -5.2% | Activity (Mus musculus [29]): -23% | Activity (Mus musculus [30]): 3.5% | Activity (Mus musculus [31]): 12% | Activity (Mus musculus [32]): -9% | Activity (Mus musculus [33]): 7.6%

C[C@H]1O[C@H](O[C@H]2[C@H](O)[C@@H](O)[C@@H](O[C@H]3[C@H](O)[C@@H](O)C(O)O[C@@H]3CO)O[C@@H]2CO)[C@H](O)[C@@H](O)[C@@H]1N[C@H]1C=C(CO)[C@@H](O)[C@H](O)[C@H]1O (some centres undefined) [ACARBOSE]
Activity [2]: Dose-dependent effect | Activity (Mus musculus [34]): 6.2% | Activity (Mus musculus [35]): Active | Activity (Mus musculus [36]): 0.5% | Activity (Mus musculus [37]): -0.4% | Activity (Mus musculus [38]): 6.8%

CCC/C=C1\OC(=O)C2=C[C@H]3CC[C@]21C1C2=C(CC[C@H]13)/C(=C\CCC)OC2=O (some centres undefined)
Activity (Mus musculus [39]): -13% | Activity (Mus musculus [8]): 44% | Activity [2]: inactive | Activity (Mus musculus [12]): 32% | Activity (Mus musculus [13]): 8.8% | Activity (Mus musculus [40]): 41% | Activity (Mus musculus [41]): -27% | Activity (Mus musculus [42]): -50% | Activity (Mus musculus [15]): 25% | Activity (Mus musculus [16]): 32% | Activity (Mus musculus [17]): 8.9% | Activity (Mus musculus [43]): -3.8% | Activity (Mus musculus [18]): -5.5% | Activity (Mus musculus [20]): 23% | Activity (Mus musculus [26]): 5.7% | Activity (Mus musculus [44]): -28% | Activity (Mus musculus [28]): 52% | Activity (Mus musculus [45]): 3.8% | Activity (Mus musculus [30]): 5.7% | Activity (Mus musculus [46]): -35% | Activity (Mus musculus [31]): 57%
